Assay results from ChEMBL document CHEMBL3286113, “New potent antibacterial oxazolidinone (MRX-I) with an improved class safety profile” (J Med Chem, 2014).
In brackets after ≈: the same amount, converted by molar mass.

How the values were obtained:
Staphylococcus aureus [1] = assay: Antibacterial activity against Staphylococcus aureus UC9213; format: functional
Staphylococcus aureus [2] = assay: Antibacterial activity against Staphylococcus aureus in po dosed mouse septicemia model; format: functional
[3] = target: T1, Amine oxidase [flavin-containing] A (Homo sapiens, UniProt P21397); assay: Inhibition of human recombinant MAO-A expressed in yeast after 1 hr by luciferin-based luminescence assay
T1 sequence (P21397 whole entry): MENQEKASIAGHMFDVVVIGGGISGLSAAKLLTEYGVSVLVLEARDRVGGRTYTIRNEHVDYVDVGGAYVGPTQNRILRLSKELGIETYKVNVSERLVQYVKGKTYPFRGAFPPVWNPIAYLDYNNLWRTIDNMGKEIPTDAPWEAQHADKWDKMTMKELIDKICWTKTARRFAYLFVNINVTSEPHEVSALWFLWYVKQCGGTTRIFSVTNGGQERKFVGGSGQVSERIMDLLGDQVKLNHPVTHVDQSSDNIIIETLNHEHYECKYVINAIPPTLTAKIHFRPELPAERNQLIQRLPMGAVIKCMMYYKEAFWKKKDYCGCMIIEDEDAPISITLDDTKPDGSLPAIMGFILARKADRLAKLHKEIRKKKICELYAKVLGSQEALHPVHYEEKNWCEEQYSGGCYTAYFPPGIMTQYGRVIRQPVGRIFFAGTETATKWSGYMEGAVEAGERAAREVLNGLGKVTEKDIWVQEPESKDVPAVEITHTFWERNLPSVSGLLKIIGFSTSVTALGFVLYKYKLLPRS

Staphylococcus aureus [4] = assay: Antibacterial activity against methicillin-resistant Staphylococcus aureus SAU1009; format: functional
Summary of the method: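 MIC against MRSA strain SAU1009.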

Staphylococcus aureus [5] = assay: Antibacterial activity against Staphylococcus aureus by agar dilution method; format: functional
Summary of the method: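 MIC determined by agar dilution across S. aureus/MRSA isolates; MIC90 is the concentration inhibiting 90% of strains tested.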

Row | SMILES | ED50 (Staphylococcus aureus [2]) [mg/kg] | MIC (Staphylococcus aureus [4]) [µg/mL] | also measured
1 | CC(=O)NC[C@H]1CN(c2ccc(N3C=CC(=O)CC3)c(F)c2)C(=O)O1 | 10 |  | MIC (Staphylococcus aureus [1]): 0.5 µg/mL (≈ 1.44 µM); IC50 [3]: 10.9 µM
2 | O=C1C=CN(c2ccc(N3C[C@H](COc4ccon4)OC3=O)c(F)c2F)CC1 | > 20 | 4 (≈ 10.2 µM) | 
3 | Cn1nnc(-c2ccc(-c3ccc(N4C[C@H](CO)OC4=O)c(F)c3F)cn2)n1 |  | 1 (≈ 2.58 µM) | 
4 | CC(=O)NC[C@H]1CN(c2cc(F)c(N3CCOCC3)c(F)c2F)C(=O)O1 |  |  | MIC90 (Staphylococcus aureus [5]): 4 µg/mL (≈ 10.7 µM)
5 | O=C1O[C@@H](CO)CN1c1ccc(-c2ccc(N3CCOC3=O)nc2)c(F)c1 |  | 0.125 (≈ 0.335 µM) | 
